# Bioassay records from PubChem BioAssay.
# An excerpt weighted towards active compounds, which were near 9.4% of everything screened.
# Mdm2-MdmX inh: human Mdm2/MdmX binding inhibition | O15151+Q00987 | SaOS-2 split-luciferase Mdm2/MdmX complementation, luminescence | inhibition, % at 8 µM | hit rate 3% among 330,000 | AID 485346;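 active = inhibition of at least 50% at 8 µM in the primary screen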
# SKKanGAS inh: inhibitors of SKKanGAS S. pyogenes growth in kanamycin (SK-promoter or general growth effect) | inhibition, % at 7.5 µM | BacTiter-Glo, 6 h | hit rate 1.3% among 300,000 | AID 1662;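 active = mean replicate score, as percent of positive control median, at least 50; inconclusive = mean below 50 but one replicate at or above 50; inactive = mean and every replicate below 50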;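 also: strain carries kanamycin resistance gene driven by streptokinase promoter and grows in 40 µg/ml kanamycin; loss of luminescence reflects streptokinase promoter inhibition or plain growth inhibition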
# L major viab: reduces viability of Leishmania major promastigotes; resazurin fluorescence viability; inhibition, % at 10 µM; hit rate 9% among 200,000; AID 1063; in the data active = inhibition above about 50%;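 also: promastigotes grown with compound for 44 hours at 28 °C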
# T cruzi inh: blocks replication of Trypanosoma cruzi; hit rate 1.4% among 300,000; inhibition, % (test concentration not listed); T. cruzi beta-gal in NIH3T3, luminescence, 90 h;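 active = mean inhibition across valid replicates above about 55%, limit read from the data; inconclusive = mean below that limit but half or more replicates reach it; inactive = mean below it, under half of replicates reach it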;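 also: signal also drops with host cell toxicity which is not excluded here; higher percent means less beta-gal luminescence so fewer parasites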
#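 Read-out: Parasite load inhibition, % | Test system: Mouse NIH/3T3 fibroblasts infected with β-gal-expressing T. cruzi Tulahuen C4 | Amount: 5,000 cells/well | Medium: DMEM, 2% fetal bovine serum | Signal: GalScreen β-gal luminescence, detergent lysis, 60 min | Timing: 3 h attach, ≥90 h co-culture | Also added: Tulahuen C4 trypomastigotes, 5000/well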
# Beta cell apopt: blocks beta cell apoptosis; INS-1E cytokine-induced death, ATP luminescence, 48 h; percent of positive-control rescue, neutral wells zero; protection from apoptosis, % (no concentration beside the values); hit rate 0.8% among 300,000;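 active = Every replicate reaches about 75%, or at least half do and their mean reaches it too, limit read from the data; inconclusive = At least half of replicates reach the limit but their mean does not; inactive = Under half of replicates reach the limit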;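 also: higher means more ATP so stronger rescue from cytokine killing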
# CSC inhib: blocks cancer stem cells. hit rate 1.1% among 300,000. inhibition, % at 7.5 µM. cancer stem cell-like cells viability, luminescence. AID 2717; in the data active = inhibition above about 75%; inconclusive = no clear call, values can overlap the other calls; tested in HMLE shEcad cells
# Hits are given with their value; - = inactive; ? = inconclusive; . = no result given.
SMILES,Mdm2-MdmX inh,SKKanGAS inh,L major viab,T cruzi inh,Beta cell apopt,CSC inhib
CCn1c2ccccc2c2cc(NC(=O)COc3ccccc3OC)ccc21,-,-,-,-,-,-
Cc1nc2ccccc2c(=O)n1NC(=O)c1ccc([N+](=O)[O-])cc1,-,-,-,-,-,-
COc1cc(C[C@H](C)[C@H](C)Cc2ccc3c(c2)OCO3)ccc1O,-,-,.,-,-,126.5
CC1CCC(NC(=O)C2CCC(CNS(=O)(=O)c3ccccc3)CC2)CC1 (stereo unspecified),-,-,.,-,-,-
CC(=O)N[C@@H](C)C(=O)OC(C)C(=O)Nc1cccc([N+](=O)[O-])c1 (stereo partly specified),.,.,-,.,.,.
Cc1cc(NC(=O)CSc2nc(N)c(NC(=O)c3ccco3)c(=O)[nH]2)no1,-,-,.,-,-,-
O=C(NCCc1ccccc1)/C(=C\c1cccc([N+](=O)[O-])c1)NC(=O)c1ccco1,-,-,.,-,.,-
C/C(=N\NC(=S)Nc1cccc(C)c1)c1cc2ccccc2o1,-,66.6,89.5,-,-,-
COc1ccc2ccc(OCC(=O)Nc3cc(C)on3)cc2c1,-,.,.,.,-,-
Cc1ccc(S(=O)(=O)Nc2ccc(C(=O)Nc3cc(C)on3)cc2)cc1,-,-,-,-,-,-
CCN1CCN(C2=C(Cl)C(=O)N(Cc3ccccc3)C2=O)CC1,-,.,92.0,.,-,-
Cc1[nH]n(C(C)(C)C)c(=O)c1Sc1ccc(Cl)cc1,-,-,-,61,-,-
NS(=O)(=O)c1cccc(NC(=O)c2ccccc2NS(=O)(=O)c2ccc(F)cc2)c1,-,-,.,-,-,-
CN1CCC(Oc2ccc(Sc3ccccc3)cc2)CC1,-,-,100.1,-,-,?
Cc1cccc([C@@H]2[C@@H]3C(=O)N(Cc4ccccc4)C(=O)[C@@H]3[C@]3(Cc4ccc(Cl)cc4)C(=O)N(c4cccc(Br)c4)C(=O)N23)c1,-,-,.,-,-,-
O=C(c1cc(COc2ccc(F)cc2F)on1)N1CCSCC1,-,-,-,-,-,-
CCN(CC)c1ccc(S(=O)(=O)Nc2cc(Cl)ccc2Cl)cc1NC(=S)NC(=O)C1CCCC1,-,-,56.2,-,.,99.5
CCOc1ccc2ncc(S(=O)(=O)c3ccccc3)c(N3CCN(c4ccc(OC)cc4)CC3)c2c1,-,-,99.5,-,-,-
O=C(NC(=S)Nc1ccc(N2CCOCC2)c(Cl)c1)c1cccs1,-,64.7,-,-,-,-
Cc1c(-c2ccccc2)nc2ccccc2c1C(=O)Oc1ccc([N+](=O)[O-])cc1,-,-,50.5,-,-,-
Cc1cc(C(=O)NCCN2CCOCC2)c2ccccc2n1,-,.,.,.,-,-
Cn1c(CNC(=O)CNC(=O)c2ccc(F)cc2)cc(=O)n(C)c1=O,-,56.4,.,-,-,-
Cc1nnc(NC(=O)C2CCN(S(=O)(=O)c3ccc(Cl)cc3)CC2)s1,-,-,-,-,-,-
COc1ccc(C(=O)N/N=C(\C)Cn2cnc([N+](=O)[O-])n2)cc1,-,-,-,55.9,-,-
C/C(=N\NC(N)=S)C1C2C3CC4C5CC(C42)C1C53 (stereo unspecified),-,-,100.2,77.3,-,.
SMILES,Mdm2-MdmX inh,SKKanGAS inh,L major viab,T cruzi inh,Beta cell apopt,CSC inhib
COc1cccc(/C=N/NC(=S)NC2CC3CC2C2C=CCC32)c1O (stereo unspecified),-,109.0,.,-,-,-
COc1ccc(C(=O)NC(C(=O)NCC(=O)Nc2c(C)cccc2C)C(C)C)cc1 (stereo unspecified),-,-,67.1,-,-,-
CN(CCNC(=O)C1CC(=O)N(c2ccc(F)c(Cl)c2)C1)Cc1ccccc1 (stereo unspecified),-,-,-,60,-,-
O=C(Nc1ccc(Cl)cc1Cl)c1cccc(N2C(=O)C=CC2=O)c1,-,-,.,?,-,-
COc1ccc(C)cc1NC(=O)CNc1ccccc1CN(C)C1CCCCC1,-,-,-,-,-,-
Cc1csc(NC(=O)C(C)Oc2ccc(Cl)cc2C)n1 (stereo unspecified),-,.,.,.,-,-
O=S(=O)(NCc1ccncc1)c1ccc(S(=O)(=O)NCC2CCCO2)cc1 (stereo unspecified),-,-,-,-,-,140.1
CC(=O)c1ccc(N2CCN(C(=O)[C@H](C)NC(=O)c3ccccc3Cl)CC2)cc1,-,-,.,-,-,-
COc1ccc(Cc2noc(CN3CCN(C4CCc5ccccc5C4)CC3)n2)cc1OC (stereo unspecified),-,-,-,57.2,.,-
